# MT1-MMP act inh – inhibitors of human MT1-MMP activation. GFP/RFP ratio change, % at 20 µM. HT1080 RFP-PRO-GFP cells, GFP/RFP ratio fluorescence, overnight; percent of plate control window, DMSO zero. hit rate 0.061% among 360,000. P50281;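 active = GFP/RFP ratio change of at least 30% with cell ATP level not reduced by more than half and red fluorescence within 50% of control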
#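 Read-out: GFP/RFP fluorescence ratio; Test system: RFP-PRO-GFP reporter HT1080 cells; Compound dosing: single-point 20 µM compound, 1% DMSO; Times: overnight compound exposure at 37 °C.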
# H9c2 TAG inh – reduces triacylglycerol accumulation in H9c2 cells; Nile Red lipid (TAG) fluorescence; cells loaded with 200 µM oleic acid; inhibition, % at 12.5 µM; hit rate 0.66% among 230,000;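 active = pattern-corrected inhibition of lipid staining of at least 50% with the nuclear-stain viability signal not falling by more than 50%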;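 note: 0% = DMSO wells and 100% = triacsin C control wells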
# sPLA2-III inh – Blocks human group III sPLA2 activity; Q9NZ20; QFRET BODIPY PC-A2 liposome hydrolysis, fluorescence; inhibition, % at 12.2 µM; hit rate 0.56% among 370,000; AID 743126;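 active = inhibition above mean plus 3 SD of compounds lying within the high and low control bounds, cut at about 19% in these data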;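 note: 0% = median of test compound wells and 100% = no enzyme DMSO wells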
# Target sequence (Q9NZ20 whole entry, looked up): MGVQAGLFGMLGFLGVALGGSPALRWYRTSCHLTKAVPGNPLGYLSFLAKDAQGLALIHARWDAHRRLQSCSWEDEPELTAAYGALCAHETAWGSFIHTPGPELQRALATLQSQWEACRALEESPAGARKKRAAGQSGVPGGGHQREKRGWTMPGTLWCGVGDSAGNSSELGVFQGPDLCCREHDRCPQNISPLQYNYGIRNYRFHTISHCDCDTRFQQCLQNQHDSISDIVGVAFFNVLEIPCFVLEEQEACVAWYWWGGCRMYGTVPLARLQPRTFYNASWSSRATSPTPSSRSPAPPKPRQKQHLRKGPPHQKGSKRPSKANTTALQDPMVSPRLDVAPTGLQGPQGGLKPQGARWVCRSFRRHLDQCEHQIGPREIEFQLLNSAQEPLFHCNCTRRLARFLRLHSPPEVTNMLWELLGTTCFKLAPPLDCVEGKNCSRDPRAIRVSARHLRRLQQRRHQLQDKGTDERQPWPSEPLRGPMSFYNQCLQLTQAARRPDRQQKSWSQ
# Efflux pump mplx – antifungal efflux pump inhibition, Nile Red retention; S. cerevisiae Candida pump triplex; inhibition, % at 10 µM; hit rate 0.44% among 330,000; AID 485275;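 active = plate passing quality check with inhibition over a set limit, or well fluorescence over plate mean plus 4 SD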;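 note: Nile Red retained in pooled yeast measured as flow cytometry median fluorescence; 0% = buffer negative control and 100% = Enniatin B positive control; higher means more Nile Red kept so more efflux inhibition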
# Cmpd fluor yeast – flagged as fluorescent in efflux inhibitor counter-screen; hit rate 4% among 1,700; fluorescence ratio to DMSO, % at 10 µM; AID 588517; shares compounds with Efflux pump mplx; S. cerevisiae AD/pABC3, compound fluorescence, flow cytometry;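 active = fluorescence ratio to DMSO above its plate's cutoff, the plate mean ratio plus 5 SD, cut at about 210% in these data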;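 note: unstained yeast with no Nile Red so the signal is compound autofluorescence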
# CaMdr1 efflux inh – inhibitors of Candida albicans Mdr1 efflux pump. shares compounds with Efflux pump mplx. S. cerevisiae AD/CaMDR1, Nile Red efflux, flow cytometry. inhibition, % at 10 µM. hit rate 1% among 1,700. AID 588518; in the data active = inhibition above about 26%;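 note: 0% = DMSO vehicle and 100% = reference inhibitor; higher means more Nile Red retained so more efflux inhibition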
# Cdr2 pump inh – inhibitors of Candida albicans Cdr2 efflux pump | shares compounds with Efflux pump mplx | S. cerevisiae AD/CaCDR2, Nile Red retention, flow cytometry | Nile Red retention ratio vs DMSO, % at 10 µM | hit rate 4% among 1,700 | AID 588520; in the data active = Nile Red retention ratio vs DMSO above about 190%;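 note: higher ratio means more blocking of Cdr2 efflux of the dye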
# CaCdr1 efflux inh – Candida Cdr1 efflux pump inhibition | shares compounds with Efflux pump mplx | inhibition, % at 10 µM | S. cerevisiae AD/CaCDR1, Nile Red efflux, flow cytometry | hit rate 1% among 1,700;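 active = inhibition above the screen-wide mean plus twice its standard deviation, cut at about 32% in these data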
# An asterisk follows results filed as active; i = inactive; nt = no result given; + = active, no number. A selection: hits, their analogues and other compounds. The true share with any hit is near 1.3%.
SMILES,MT1-MMP act inh,H9c2 TAG inh,sPLA2-III inh,Efflux pump mplx,Cmpd fluor yeast,CaMdr1 efflux inh,Cdr2 pump inh,CaCdr1 efflux inh
CC1(C(=O)NS(=O)(=O)c2ccc(C#N)cc2)CCN1C(=O)C1(c2ccc(Cl)cc2)CC1 (configuration not stated),0,20,-7,nt,nt,nt,nt,nt
CCC(CC)c1nc(C(N)=O)c2[nH]c(=O)n(-c3ccc(OC)c(OC)c3)c2n1,-3,nt,6,0,nt,nt,nt,nt
CC(C)(C)CC(=O)NC(=S)NCCc1ccccc1,-10,nt,4,0,nt,nt,nt,nt
CC(C)CCNC(=O)c1onc(CSc2ccccn2)c1C(=O)NCCC(C)C,3,nt,-3,0.6*,104,0,102,0
CCCCC(CC)CN=C(N)NC(N)=NCCCCCCN=C(N)NC(N)=NCC(CC)CCCC (configuration not stated),nt,128,nt,2.2*,93,0,131,0
C[C@@H](NC(=O)c1[nH]cnc1C(=O)Nc1cccc(Cl)c1)c1ccccc1,6,-39,2,0,nt,nt,nt,nt
O=C(CCC1CCCCC1)NNC(=O)NC12CC3CC(CC(C3)C1)C2,6,nt,-17,0.7*,98,0,87,0
Cc1ccc(C)c(N2CCN(C(=O)C3CCCN(c4ncnc5c4nc4n5CCCCC4)C3)CC2)c1 (configuration not stated),-4,nt,-12,2.5*,79,0,+,0
Cn1cccc1CC(=O)N/N=C/c1ccc(Cl)cc1,0,-2,0,0,nt,nt,nt,nt
O=c1c2ccccc2nnn1Cc1ccccn1,-1,nt,1,8.2*,100,0,98,0
c1ccc(C[n+]2cccc(-c3ccccc3)c2)cc1,-1,nt,0,0,nt,nt,nt,nt
CC(C)(C)c1ccc(C(=O)O[C@H]2[C@H](Cc3ccccc3)NS(=O)(=O)[C@H]3C[C@@H]4C=C[C@]23O4)cc1,-3,19,-4,0,nt,nt,nt,nt
Nc1nc(-c2cc(O)ccc2[N+](=O)[O-])cc(-c2ccccc2)c1[N+](=O)[O-],-12,nt,8,0,nt,nt,nt,nt
CCCc1[nH]n(-c2ccc([N+](=O)[O-])cc2)c(=O)c1C=NCCc1ccc(OC)c(OC)c1,3,25,11,0.8*,111,0,104,0
N#CC(C#N)=C1C=C2C=C(N3CCCCCC3)CCC2CC1 (configuration not stated),-49,nt,i,nt,258*,2,271*,1
Cc1ccc(C(=O)N(c2ccccc2)C2CC(C)N(C(=O)c3ccco3)c3ccccc32)cc1 (configuration not stated),-15,-7,-6,0,nt,nt,nt,nt
Nc1ccc2c(c1)Cc1cc(N)c(Cl)cc1-2,0,13,24*,nt,nt,nt,nt,nt
Cc1ccc2c(c1)c(/C=C/c1cc[n+](C)cc1)c(C)n2C,-3,nt,-37,25*,+,32*,290*,16
Cn1c(NC(=O)/C=C/c2ccccc2)cc(=O)n(C)c1=O,0,nt,4,0,nt,nt,nt,nt
CC(C)(C)S(=O)N1Cc2cn(Cc3ccccc3)c(=O)cc2[C@H]1CCO (some centres not stated),1,-3,8,nt,nt,nt,nt,nt
Cc1cc(Br)ccc1NC(=O)CNC(=O)Cn1ncc(Cl)c(Cl)c1=O,-29,56*,-2,0,nt,nt,nt,nt
C/C(=N\NC(=O)Cc1ccc(Cl)cc1)c1ccccc1O,6,nt,12,0,nt,nt,nt,nt
CC1(C)Nc2ccc(O)cc2-c2c1ssc2=S,4,-11,5,0,nt,nt,nt,nt
COc1ccc([C@@H]2Sc3ccccc3N(CCN(C)C)C(=O)[C@@H]2OC(C)=O)cc1,-5,21,-11,0,114,0,114,0
CC(CNC(=O)c1ccc(OC2CCN(Cc3ccccn3)CC2)cc1)c1ccccc1 (configuration not stated),6,0,-4,5.3*,102,0,96,0
SMILES,MT1-MMP act inh,H9c2 TAG inh,sPLA2-III inh,Efflux pump mplx,Cmpd fluor yeast,CaMdr1 efflux inh,Cdr2 pump inh,CaCdr1 efflux inh
CC1(C)CC(NCCN2CCN(C3=CC(=C(C#N)C#N)CC(C)(C)C3)CC2)=CC(=C(C#N)C#N)C1,-4,4,-2,0,nt,nt,nt,nt
CCCCNC(=S)NNC(=O)c1cccnc1,-1,8,8,0,nt,nt,nt,nt
CCN(CC(=O)Nc1ccccc1C(F)(F)F)C(=O)c1ccc2c(c1)NC(=O)C(C)S2 (configuration not stated),-2,20,-11,nt,nt,nt,nt,nt
Cc1ccc(S(=O)(=O)NC(=O)c2ccccc2C)cc1,-1,nt,1,0,nt,nt,nt,nt
Cc1ccc(C2(C)NC(=O)N(CC(=O)N3CCN(C(=O)c4cccs4)CC3)C2=O)cc1 (configuration not stated),1,17,1,0,nt,nt,nt,nt
N#CC(C#N)=C1C=C2C=C(N3CCOCC3)CCC2CC1 (configuration not stated),-14,-108,-131,nt,184,2,206*,1
O=S(=O)(c1cccc2cccnc12)N1CCN(c2ccccn2)CC1,-5,-2,-1,0,nt,nt,nt,nt
CC12CC3(C)CC(C)(C1)CC(C(=O)NC(=S)N1CCCC1)(C2)C3,3,-12,4,0,nt,nt,nt,nt
CC(=O)NC1(C(F)(F)F)NC(=O)N(CCc2ccccc2)C1=O (configuration not stated),-3,nt,-1,0,nt,nt,nt,nt
CCc1c(C)nc2c(OC)cccc2c1SCCC(=O)O,1,nt,4,10*,112,0,112,0
CCOc1cccc(-c2nc(C(N)=O)c3[nH]c(=O)n(-c4cccc(Cl)c4)c3n2)c1O,2,42,-8,0,105,0,123,0
COc1ccc(/C=C2\SC(=O)N(CCCC(=O)Nc3ccc(C(=O)O)cc3)C2=O)cc1OC,-1,20,6,4,nt,nt,nt,nt
COc1ccc(-c2cc(C(F)(F)F)n3nc(C(=O)N(C)Cc4ccccc4)cc3n2)cc1OC,0,0,6,1.4*,96,0,97,0
OC(c1cc(Cl)cc(Cl)c1)c1ncc(-c2cccc(F)c2)[nH]1 (configuration not stated),8,-2,-5,nt,nt,nt,nt,nt
COc1ccc2c(c1)OC[C@H]1[C@H]2N2C(=O)c3cc(C)ccc3NC(=O)[C@@]2(C)[C@H]1c1ccccc1,-15,-10,nt,5.1*,121,1,121,0
N#C/C(=N\Nc1ccc(Cl)cc1)C(N)=S,8,-6,1,0,nt,nt,nt,nt
COc1cccc(/C=N/Nc2nc3ccccc3[nH]2)c1O,7,59*,12,0,nt,nt,nt,nt
O=C(O)CCCN1C(=O)/C(=C\c2ccc(-c3nc4ccccc4s3)o2)SC1=S,-20,-7,4,1.1*,106,0,180,0
COC(=O)c1cccc(-n2nnnc2SCC(=O)Nc2nc3c(s2)CCCC3)c1,0,nt,-8,1.5*,79,0,93,0
COC(=O)C1=C(C(=O)OC)[C@@]2([C@H](Cc3ccc(C)cc3)Nc3ccccc3)C=C[C@@H]1O2,nt,nt,-1,nt,nt,nt,nt,nt
O=C(NNC(=O)c1cc2cc(Br)ccc2oc1=O)c1ccc(O)cc1,-1,nt,-4,0,nt,nt,nt,nt
